Source: ChEMBL document CHEMBL1140177 (J Med Chem, 2008)
Converted amounts (≈) assume the structure as drawn.

Columns and labels:
[1] = target: Human immunodeficiency virus type 1 reverse transcriptase (Human immunodeficiency virus 1, UniProt Q72547); assay: Inhibition of wild type HIV1 RT polymerase by SPA
[2] = target: Human immunodeficiency virus type 1 reverse transcriptase (Human immunodeficiency virus 1, UniProt Q72547, K103N); assay: Inhibition of HIV1 RT polymerase K103N mutant by SPA
[3] = target: Human immunodeficiency virus type 1 reverse transcriptase (Human immunodeficiency virus 1, UniProt Q72547, Y181C); assay: Inhibition of HIV1 RT polymerase Y181C mutant by SPA
[4] = system: Human immunodeficiency virus 1; assay: Antiviral activity against wild type HIV1 infected in human MT4 cells after 72 hrs in presence of 10% fetal bovine serum; type: functional; conditions: Human immunodeficiency virus 1, MT4, 72 h; read-out: CIC95
Summary of the method: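 MT-4 human T-lymphoid cells in RPMI 1640 with 10% FBS. CIC95 is the concentration that inhibits viral spread by >95%. Values are either geometric means of two determinations or given with standard deviations for n > 3 or n > 50.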

[5] = system: Human immunodeficiency virus 1; assay: Antiviral activity against HIV1 with reverse transcriptase K103N mutant infected in human MT4 cells after 72 hrs in presence of 10% fetal bovine serum; type: functional; conditions: Human immunodeficiency virus 1, MT4, 72 h; read-out: CIC95
Summary of the method: (§1)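 Mutant HIV-1 spread was assayed in MT-4 human T-lymphoid cells kept in RPMI 1640 with 10% FBS. CIC95 is the concentration that inhibits viral spread by >95%. Values are geometric means of two determinations, or mean with standard deviation where n > 3. Cytotoxicity was checked up to an assay limit of 8.3 µM.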

[6] = system: Human immunodeficiency virus 1; assay: Antiviral activity against HIV1 with reverse transcriptase Y181C mutant infected in human MT4 cells after 72 hrs in presence of 10% fetal bovine serum; type: functional; conditions: Human immunodeficiency virus 1, MT4, 72 h; read-out: CIC95; summary of the method: as §1
[7] = system: Human immunodeficiency virus 1; assay: Antiviral activity against wild type HIV1 infected in human MT4 cells after 72 hrs in presence of 50% normal human serum; type: functional; conditions: Human immunodeficiency virus 1, MT4, 72 h; read-out: CIC95
Summary of the method: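 MT-4 human T-lymphoid cells in RPMI 1640 with 50% NHS. CIC95 is the concentration that inhibits viral spread by >95%. Values are either geometric means of two determinations or given with standard deviations for n > 3 or n > 50.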

[8] = Half life in Sprague-Dawley rat at 10 mg/kg, po and 2 mg/kg, iv; type: ADME, organism-based; conditions: in vivo
[9] = Clearance in Sprague-Dawley rat at 10 mg/kg, po and 2 mg/kg, iv; type: ADME, organism-based; conditions: in vivo
[10] = AUC in Sprague-Dawley rat at 10 mg/kg, po; type: ADME, organism-based; set-up: dose 10 mg/kg, route oral; conditions: plasma
[11] = Volume of distribution in Sprague-Dawley rat at 10 mg/kg, po and 2 mg/kg, iv; type: ADME, organism-based; conditions: in vivo
[12] = Oral bioavailability in Sprague-Dawley rat at 10 mg/kg; type: ADME, organism-based; conditions: in vivo
[13] = Half life in Beagle dog at 2 mg/kg, po and 0.25 mg/kg, iv; type: ADME, organism-based, Canis lupus familiaris; conditions: in vivo
Summary of the method: (§2)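 Two beagle dogs, averaged. Oral dose 2 mpk in Imwitor/Tween; intravenous dose 0.25 mpk in DMSO.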

[14] = Clearance in Beagle dog at 2 mg/kg, po and 0.25 mg/kg, iv; type: ADME, organism-based, Canis lupus familiaris; conditions: in vivo; summary of the method: as §2
[15] = AUC in Beagle dog at 2 mg/kg, po; type: ADME, organism-based, Canis lupus familiaris; set-up: dose 2 mg/kg, route oral; conditions: plasma; summary of the method: as §2
[16] = Volume of distribution in Beagle dog at 2 mg/kg, po and 0.25 mg/kg, iv; type: ADME, organism-based, Canis lupus familiaris; conditions: in vivo; summary of the method: as §2
[17] = Oral bioavailability in Beagle dog at 2 mg/kg; type: ADME, organism-based, Canis lupus familiaris; conditions: in vivo; summary of the method: as §2
[18] = Half life in rhesus monkey at 10 mg/kg, po and 1 mg/kg, iv; type: ADME, organism-based, Macaca mulatta; conditions: in vivo
Summary of the method: (§3)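 Two rhesus macaques, averaged. Oral dose 10 mpk in Imwitor/Tween; intravenous dose 1 mpk in DMSO.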

[19] = Clearance in rhesus monkey at 10 mg/kg, po and 1 mg/kg, iv; type: ADME, organism-based, Macaca mulatta; conditions: in vivo; summary of the method: as §3
[20] = AUC in rhesus monkey at 10 mg/kg, po; type: ADME, organism-based, Macaca mulatta; set-up: dose 10 mg/kg, route oral; conditions: plasma
[21] = Volume of distribution in rhesus monkey at 10 mg/kg, po and 1 mg/kg, iv; type: ADME, organism-based, Macaca mulatta; conditions: in vivo; summary of the method: as §3
[22] = Oral bioavailability in rhesus monkey at 10 mg/kg; type: ADME, organism-based, Macaca mulatta; conditions: in vivo
[23] = Solubility at pH 7; type: physicochemical; conditions: buffer
[24] = Solubility at pH 2; type: physicochemical; conditions: buffer
[25] = system: Human immunodeficiency virus 1; assay: Antiviral activity against wild type HIV1 in presence of 40% normal human serum; type: functional, organism-based
Summary of the method: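 Monogram Bioscience PhenoScreen cell-culture assay run with 40% NHS. […] Value is the geometric mean of n = 2.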

[26] = system: Human immunodeficiency virus 1; assay: Antiviral activity against HIV1 with reverse transcriptase G190A mutant in presence of 40% normal human serum; type: functional, organism-based
[27] = system: Human immunodeficiency virus 1; assay: Antiviral activity against HIV1 with reverse transcriptase G190S mutant in presence of 40% normal human serum; type: functional, organism-based
[28] = system: Human immunodeficiency virus 1; assay: Antiviral activity against HIV1 with reverse transcriptase L100I mutant in presence of 40% normal human serum; type: functional, organism-based
[29] = system: Human immunodeficiency virus 1; assay: Antiviral activity against HIV1 with reverse transcriptase K103N mutant in presence of 40% normal human serum; type: functional, organism-based
[30] = system: Human immunodeficiency virus 1; assay: Antiviral activity against HIV1 with reverse transcriptase Y181C mutant in presence of 40% normal human serum; type: functional, organism-based
[31] = system: Human immunodeficiency virus 1; assay: Antiviral activity against HIV1 with reverse transcriptase Y188L mutant in presence of 40% normal human serum; type: functional, organism-based
[32] = system: Human immunodeficiency virus 1; assay: Antiviral activity against HIV1 with reverse transcriptase K101E/G190A mutant in presence of 40% normal human serum; type: functional, organism-based
[33] = system: Human immunodeficiency virus 1; assay: Antiviral activity against HIV1 with reverse transcriptase K103N/G190A mutant in presence of 40% normal human serum; type: functional, organism-based
[34] = system: Human immunodeficiency virus 1; assay: Antiviral activity against HIV1 with reverse transcriptase K103N/P225H mutant in presence of 40% normal human serum; type: functional, organism-based
[35] = system: Human immunodeficiency virus 1; assay: Antiviral activity against HIV1 with reverse transcriptase K103N/V179E mutant in presence of 40% normal human serum; type: functional, organism-based
[36] = system: Human immunodeficiency virus 1; assay: Antiviral activity against HIV1 with reverse transcriptase K103N/Y181C mutant in presence of 40% normal human serum; type: functional, organism-based
[37] = system: Human immunodeficiency virus 1; assay: Antiviral activity against HIV1 with reverse transcriptase Y181C/G190A mutant in presence of 40% normal human serum; type: functional, organism-based

N#Cc1cc(Cl)cc(Oc2cc(OCc3n[nH]c4ncccc34)ccc2Cl)c1
IC50 [1]: 0.4 nM
IC50 [2]: 0.5 nM
IC50 [3]: 0.2 nM
IC95 [4]: 10.3 nM
IC95 [5]: 14.6 nM
IC95 [6]: 22 nM
IC95 [7]: 34 nM
half-life [8]: 4.1 h
clearance [9]: 28 mL/min/kg
AUC [10]: 9.5 µM·h
Vd [11]: 5.3 L/kg
bioavailability [12]: 58%
half-life [13]: 11.8 h
clearance [14]: 8.9 mL/min/kg
AUC [15]: 1.6 µM·h
Vd [16]: 2.6 L/kg
bioavailability [17]: 17%
half-life [18]: 8.2 h
clearance [19]: 19 mL/min/kg
AUC [20]: 0.3 µM·h
Vd [21]: 4.4 L/kg
bioavailability [22]: 3%
solubility [23]: 0.1 µg/mL (≈ 0.243 µM)
solubility [24]: < 0.1 µg/mL
IC50 [25]: 1.5 nM
IC50 [26]: 1.8 nM
IC50 [27]: 6.8 nM
IC50 [28]: 1.1 nM
IC50 [29]: 2.5 nM
IC50 [30]: 4.1 nM
IC50 [31]: 900 nM
IC50 [32]: 4.8 nM
IC50 [33]: 4 nM
IC50 [34]: 4.8 nM
IC50 [35]: 6 nM
IC50 [36]: 34.1 nM
IC50 [37]: 17.1 nM

N#Cc1cc(Cl)cc(Oc2cc(OCc3n[nH]c4cccnc34)ccc2Cl)c1
IC50 [1]: 3.6 nM
IC50 [2]: 40 nM
IC50 [3]: 740 nM
IC95 [4]: 307 nM
IC95 [5]: 2770 nM
IC95 [7]: 922 nM

N#Cc1cc(Cl)cc(Oc2cc(OCc3n[nH]c4cnccc34)ccc2Cl)c1
IC50 [1]: 0.8 nM
IC50 [2]: 1.3 nM
IC50 [3]: 3.9 nM
IC95 [4]: 10.8 nM
IC95 [5]: 34.2 nM
IC95 [6]: 31 nM
IC95 [7]: 34 nM

O=C1Nc2ccc(Cl)cc2[C@@](C#CC2CC2)(C(F)(F)F)O1 [EFAVIRENZ]
IC95 [4]: 4.6 nM
IC95 [5]: 245 nM
IC95 [6]: 87 nM
IC95 [7]: 42 nM
